Measured values pooled from the literature.
Compare with care: the assays were run in different laboratories.
Target: Serine/threonine-protein kinase MARK1 (MARK1, Homo sapiens, UniProt Q9P0L2)

CN1CCc2cc(Nc3ncc(C4CC4)c(NCCCNC(=O)C4CCC4)n3)ccc2C1
remaining activity (enzyme activity; inhibitor; radiometric; 1 µM): -1%

CS(=O)(=O)NCC[C@H](NC(=O)c1cncc2c1cnn2-c1ccc(F)cc1)c1ccnc(S(C)(=O)=O)c1
remaining binding (cell-free assay; competition with immobilised ligand; 1 µM): 92%

Cc1cc(NC(=O)c2cccc3cc(-c4cccc5[nH]nc(N)c45)ccc23)ccc1F
activity vs control (enzyme activity; inhibitor; 0.1 µM): 133%

CCCCN(CCCC)C(=O)CN1C[C@H](c2cc(OC)c3c(c2)OCO3)[C@@H](C(=O)O)[C@@H]1CC(C)(C)CCC
remaining binding (cell-free assay; competition with immobilised ligand; 1 µM): 96.5%

CNc1cccc2cc(C(=O)Nc3ccc(C(=O)O)cc3)c(=O)[nH]c12
inhibition (enzyme activity; inhibitor; 10 µM): -26%

COc1cc2ncnc(Nc3ccc(Oc4ccccc4)c(C)c3C)c2cc1OC
inhibition (enzyme activity; inhibitor; 1 µM): 2%

O=C(NCc1ncc(C(F)(F)F)cc1Cl)c1ccc2c(c1)C1(CCS(=O)(=O)CC1)[C@H](C1CC1)N2S(=O)(=O)c1ccc(F)cc1
remaining binding (cell-free assay; competition with immobilised ligand; 1 µM): 100%

CC/C(=N\NC(=O)NCc1cccc(O)c1)c1ccc(O)c(C)c1O
inhibition (enzyme activity; inhibitor; 0.1 µM): -2.5%

O=C1NC(=O)c2cc(Nc3ccc(F)cc3)c(Nc3ccc(F)cc3)cc21
remaining signal (cell-free assay; 0.5 µM): 98.9%

COc1cc(Nc2cnc(C#N)c(O[C@H](C)CN(C)C)n2)ncc1-c1cnn(C)c1
remaining activity (enzyme activity; inhibitor; radiometric; 1 µM): 95%

CCN(CC)CCNC(=O)c1c(C)[nH]c(/C=C2\C(=O)Nc3ccc(F)cc32)c1C
inhibition (enzyme activity; inhibitor; 10 µM): 92%

O=S(=O)(NC1CCC(c2cc(F)ccc2F)(S(=O)(=O)c2ccc(Cl)cc2)CC1)C(F)(F)F (centres unmarked)
remaining binding (cell-free assay; competition with immobilised ligand; 1 µM): 100%

Cc1ncc([N+](=O)[O-])n1C(=NO)c1ccccc1C(F)(F)F
inhibition (enzyme activity; inhibitor; 10 µM): 34.2%

C=CC(=O)Nc1cc(Nc2nccc(Nc3cc(Cl)c(F)cc3C(C)(C)O)n2)c(OC)cc1N1CC[C@@H](N(C)C)C1
inhibition (enzyme activity; inhibitor; 1 µM): 4%

C[C@@]1(Cc2ccc(C#N)cc2)C(=O)N(c2cc(Cl)cc(Cl)c2)c2ncc(C(=O)NC3(c4nc(C5CCC5)no4)CC3)n21
remaining binding (cell-free assay; competition with immobilised ligand; 1 µM): 100%

O=C(NCCCNc1nc(Nc2cccc(NC(=O)N3CCCC3)c2)ncc1C1CC1)C1CCC1
remaining activity (enzyme activity; inhibitor; radiometric; 1 µM): -4%

COc1cc(-c2cn(C3CCc4ccccc4N(CC(F)(F)F)C3=O)nn2)ccc1-n1ccc(C)n1 (centres unmarked)
remaining binding (cell-free assay; competition with immobilised ligand; 1 µM): 99%

Cc1ccc(Nc2nccc(N(C)c3ccc4c(C)n(C)nc4c3)n2)cc1S(N)(=O)=O
inhibition (enzyme activity; inhibitor; 0.3 µM): 19%

Cc1nn(CC(F)(F)F)cc1Nc1ncc(Br)c(NCCCNC(=O)C2CCC2)n1
remaining activity (enzyme activity; inhibitor; radiometric; 1 µM): 8%

CO[C@@H](C)c1c(Nc2ccc([C@@H](N(C)C(=O)C3CCS(=O)(=O)CC3)C(F)(F)F)cc2)cnc2cc(Cl)nn12
remaining binding (cell-free assay; competition with immobilised ligand; 1 µM): 81%

O=C1Nc2ccc(Cl)cc2C1=Cc1cc(Cl)c(O)c(Cl)c1
remaining signal (cell-free assay; 0.5 µM): 89.5%

C[C@@H](c1cccc(C#N)c1)n1cc(Cl)cc(C(N)=O)c1=N
remaining binding (cell-free assay; competition with immobilised ligand; 1 µM): 100%

O=C(NCCCNc1nc(Nc2cccc(NC(=O)N3CCCC3)c2)ncc1I)c1cccs1
remaining activity (enzyme activity; inhibitor; radiometric; 1 µM): -5%

CNC(=O)c1cc(Oc2ccc(NC(=O)Nc3ccc(Cl)c(C(F)(F)F)c3)cc2)ccn1
inhibition (enzyme activity; inhibitor; 10 µM): 8%

Cc1nn(CC(F)(F)F)cc1Nc1ncc(C2CC2)c(NCc2ccc(S(N)(=O)=O)cc2)n1
remaining activity (enzyme activity; inhibitor; radiometric; 1 µM): 108%

FC(F)c1nc2ccccc2n1-c1nc(N2CCOCC2)nc(N2CCOCC2)n1
remaining activity (enzyme activity; inhibitor; 10 µM): 106%

Cc1nn(CC(F)(F)F)cc1Nc1ncc(Br)c(NCc2ccc(S(N)(=O)=O)cc2)n1
remaining activity (enzyme activity; inhibitor; radiometric; 1 µM): 90%

C[S+]([O-])c1ccc(-c2nc(-c3ccncc3)c(-c3ccc(F)cc3)[nH]2)cc1 (centres unmarked)
remaining signal (cell-free assay; 0.5 µM): 105%

c1cc(CN2CCOCC2)cc(Nc2nccc(NCCc3cnc[nH]3)n2)c1
remaining activity (enzyme activity; inhibitor; radiometric; 1 µM): 75%

N#CCCc1ccc2c(c1)-c1[nH]c3ccc([N+](=O)[O-])cc3c1CC(=O)N2
remaining signal (cell-free assay; 0.5 µM): 67.4%

O=C(Nc1cccc(Nc2ncc(Br)c(NCCc3cnc[nH]3)n2)c1)N1CCCC1
remaining activity (enzyme activity; inhibitor; radiometric; 1 µM): -4%

FC(F)(F)Oc1cccc(-c2cnc3ccc(-c4ccncc4)nn23)c1
activity vs control (enzyme activity; inhibitor; radiometric; 1 µM): 92%
